Experimental data: ChEMBL document CHEMBL3588833 (ACS Med Chem Lett, 2015)
Calls of active or inactive are those of the source.

How the values were obtained:
[1] = molecular target: T1, Sodium channel protein type 10 subunit alpha (Homo sapiens, UniProt Q9Y5Y9); test: Inhibition of human Nav1.8 expressed in HEK293 cells assessed as reduction in blue fluorescent signal by VSP-FRET assay; format: cell-based
Outline: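 hNav1.8 stably expressed in an in-house HEK293 line; membrane-potential VSP-FRET read-out; IC50 from at least three tests on three separate assay runs.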

[2] = system: Rattus norvegicus; test: Antallodynic effect in Sprague-Dawley rat tibial nerve transection-induced mechanical allodynia model assessed as 50% shift in paw withdrawal threshold in ipsilateral paw at 10 mg/kg, single dose after 1.5 hrs (reference value: 1.7 +/- 0.2 g); format: functional
Outline: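 Rat tibial nerve transection neuropathic pain model; mechanical allodynia read as 50% paw withdrawal threshold (g) of the ipsilateral hindpaw. The threshold is taken at baseline and again 1.5 h after a single dose. Data are given as mean ± SEM, with significance set at P < 0.05.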

[3] = molecular target: T2, Sodium channel protein type 9 subunit alpha (Homo sapiens, UniProt Q15858); test: Inhibition of human Nav1.7 expressed in SHSY5Y cells by FRET assay; format: cell-based, SH-SY5Y
[4] = molecular target: T1, Sodium channel protein type 10 subunit alpha; test: Inhibition of human Nav1.8/beta1 expressed in HEK293 cells by manual patch clamp electrophysiology; format: cell-based
Outline: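 Recombinantly expressed human Nav1.8 with β1 subunit, recorded by manual whole-cell patch clamp electrophysiology. Inhibition was measured at the channel's V0.5 of inactivation, and IC50 values were derived from these recordings, with the number of determinations (n) reported per compound.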

[5] = molecular target: T3, Sodium channel protein type 2 subunit alpha (Homo sapiens, UniProt Q99250); test: Inhibition of human Nav1.2 expressed in SHSY5Y cells by IonWorks Quattro selectivity assay; format: cell-based, SH-SY5Y
T3 sequence (Q99250 whole entry): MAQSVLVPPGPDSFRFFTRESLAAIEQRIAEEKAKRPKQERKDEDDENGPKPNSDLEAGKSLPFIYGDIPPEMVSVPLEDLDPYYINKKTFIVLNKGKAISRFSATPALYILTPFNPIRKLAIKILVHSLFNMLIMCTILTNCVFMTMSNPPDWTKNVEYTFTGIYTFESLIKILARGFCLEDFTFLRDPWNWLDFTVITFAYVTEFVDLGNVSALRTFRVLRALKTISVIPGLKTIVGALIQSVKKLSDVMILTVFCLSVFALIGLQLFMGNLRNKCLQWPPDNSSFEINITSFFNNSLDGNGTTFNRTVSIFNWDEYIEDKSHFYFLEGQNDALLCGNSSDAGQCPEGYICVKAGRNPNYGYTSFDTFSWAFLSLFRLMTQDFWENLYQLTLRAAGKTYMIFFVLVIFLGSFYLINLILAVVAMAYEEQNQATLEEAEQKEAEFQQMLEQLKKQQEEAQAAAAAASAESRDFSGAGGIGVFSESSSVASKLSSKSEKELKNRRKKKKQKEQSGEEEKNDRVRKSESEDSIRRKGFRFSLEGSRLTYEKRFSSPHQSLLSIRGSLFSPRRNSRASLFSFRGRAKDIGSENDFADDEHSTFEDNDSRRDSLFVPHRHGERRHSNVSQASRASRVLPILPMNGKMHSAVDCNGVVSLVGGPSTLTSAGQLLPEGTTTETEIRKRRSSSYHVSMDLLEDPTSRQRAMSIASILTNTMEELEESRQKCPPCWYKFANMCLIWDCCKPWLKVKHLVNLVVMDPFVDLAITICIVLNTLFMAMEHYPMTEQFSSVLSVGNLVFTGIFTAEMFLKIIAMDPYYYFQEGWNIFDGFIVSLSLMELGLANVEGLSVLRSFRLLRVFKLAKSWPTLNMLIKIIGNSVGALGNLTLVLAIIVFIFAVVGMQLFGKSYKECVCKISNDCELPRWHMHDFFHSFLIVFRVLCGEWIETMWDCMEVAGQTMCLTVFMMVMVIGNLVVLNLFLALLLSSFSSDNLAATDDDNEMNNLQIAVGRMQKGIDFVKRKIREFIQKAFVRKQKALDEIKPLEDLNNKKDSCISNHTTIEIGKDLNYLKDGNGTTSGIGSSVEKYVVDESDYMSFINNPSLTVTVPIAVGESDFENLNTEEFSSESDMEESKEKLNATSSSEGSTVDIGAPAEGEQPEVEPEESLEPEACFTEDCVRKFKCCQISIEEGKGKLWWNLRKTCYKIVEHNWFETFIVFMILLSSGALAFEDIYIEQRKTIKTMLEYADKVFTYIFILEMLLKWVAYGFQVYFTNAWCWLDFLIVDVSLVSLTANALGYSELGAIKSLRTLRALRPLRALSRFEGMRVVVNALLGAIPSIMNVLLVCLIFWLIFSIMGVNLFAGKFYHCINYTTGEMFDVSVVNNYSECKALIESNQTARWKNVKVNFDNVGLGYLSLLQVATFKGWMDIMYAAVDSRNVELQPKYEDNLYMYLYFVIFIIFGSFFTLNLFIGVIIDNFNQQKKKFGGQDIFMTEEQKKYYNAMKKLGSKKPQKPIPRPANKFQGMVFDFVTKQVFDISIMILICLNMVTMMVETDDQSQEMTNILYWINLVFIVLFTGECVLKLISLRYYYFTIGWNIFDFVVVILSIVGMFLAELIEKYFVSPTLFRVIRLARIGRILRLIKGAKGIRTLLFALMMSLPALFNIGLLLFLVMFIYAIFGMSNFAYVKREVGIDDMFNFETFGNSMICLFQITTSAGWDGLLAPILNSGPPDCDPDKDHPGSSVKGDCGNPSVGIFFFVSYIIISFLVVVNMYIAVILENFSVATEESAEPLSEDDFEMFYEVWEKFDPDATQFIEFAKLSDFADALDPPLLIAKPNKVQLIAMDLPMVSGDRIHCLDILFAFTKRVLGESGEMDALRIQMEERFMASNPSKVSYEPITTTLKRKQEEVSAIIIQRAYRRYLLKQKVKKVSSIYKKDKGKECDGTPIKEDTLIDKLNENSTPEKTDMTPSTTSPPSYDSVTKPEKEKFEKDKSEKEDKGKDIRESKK

[6] = Plasma clearance in dog at 0.25 mg/kg, po; format: ADME, organism-based, Canis lupus familiaris
[7] = Volume of distribution in dog at 0.1 mg/kg, iv; format: ADME, organism-based, Canis lupus familiaris; conditions: in vivo
[8] = molecular target: Voltage-gated inwardly rectifying potassium channel KCNH2 (Homo sapiens, UniProt Q12809)
Chain of Voltage-gated inwardly rectifying potassium channel KCNH2 (Q12809 whole entry): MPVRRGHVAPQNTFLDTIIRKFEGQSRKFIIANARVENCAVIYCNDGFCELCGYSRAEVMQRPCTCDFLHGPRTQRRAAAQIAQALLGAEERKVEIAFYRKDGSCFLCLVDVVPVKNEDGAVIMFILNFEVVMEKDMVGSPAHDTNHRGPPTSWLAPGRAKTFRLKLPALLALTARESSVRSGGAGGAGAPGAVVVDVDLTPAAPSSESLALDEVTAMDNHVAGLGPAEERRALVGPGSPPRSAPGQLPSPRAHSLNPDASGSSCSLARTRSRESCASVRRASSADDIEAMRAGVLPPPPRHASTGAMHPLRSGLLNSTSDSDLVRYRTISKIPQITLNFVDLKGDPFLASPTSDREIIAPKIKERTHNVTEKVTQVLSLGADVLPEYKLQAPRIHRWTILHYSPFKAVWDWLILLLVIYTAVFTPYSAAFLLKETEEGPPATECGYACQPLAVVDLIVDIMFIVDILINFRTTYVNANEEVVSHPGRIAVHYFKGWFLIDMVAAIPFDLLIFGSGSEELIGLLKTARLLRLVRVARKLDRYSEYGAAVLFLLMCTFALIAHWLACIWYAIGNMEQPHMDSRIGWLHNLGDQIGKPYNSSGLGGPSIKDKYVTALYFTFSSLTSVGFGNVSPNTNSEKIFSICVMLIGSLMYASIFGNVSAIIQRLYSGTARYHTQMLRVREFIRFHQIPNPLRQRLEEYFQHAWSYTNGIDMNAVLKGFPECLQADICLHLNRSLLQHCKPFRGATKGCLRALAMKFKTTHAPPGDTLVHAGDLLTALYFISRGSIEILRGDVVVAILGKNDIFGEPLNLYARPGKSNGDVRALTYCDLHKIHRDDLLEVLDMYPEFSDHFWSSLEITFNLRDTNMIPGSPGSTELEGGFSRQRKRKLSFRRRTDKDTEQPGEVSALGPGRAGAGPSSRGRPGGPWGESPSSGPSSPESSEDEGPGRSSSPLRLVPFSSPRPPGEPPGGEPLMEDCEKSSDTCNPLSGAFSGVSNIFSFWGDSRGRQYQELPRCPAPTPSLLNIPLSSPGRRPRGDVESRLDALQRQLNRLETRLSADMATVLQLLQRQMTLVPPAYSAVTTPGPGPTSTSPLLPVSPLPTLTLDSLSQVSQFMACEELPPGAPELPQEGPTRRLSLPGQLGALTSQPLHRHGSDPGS

[9] = molecular target: Sodium channel protein type 3 subunit alpha (Homo sapiens, UniProt Q9NY46); test: Inhibition of human Nav1.3 expressed in SHSY5Y cells by IonWorks Quattro selectivity assay; format: cell-based, SH-SY5Y
[10] = Plasma clearance in dog at 0.1 mg/kg, iv; format: ADME, organism-based, Canis lupus familiaris
[11] = Half life in dog at 0.1 mg/kg, iv; format: ADME, organism-based, Canis lupus familiaris; conditions: in vivo
[12] = Oral bioavailability in dog at 0.25 mg/kg; format: ADME, organism-based, Canis lupus familiaris; conditions: in vivo
[13] = Inhibition of Voltage gated sodium channel-mediated TTX-r current in rat DRG neurons by manual patch clamp electrophysiology; conditions: DRG neuron
[14] = system: Rattus norvegicus; test: Antallodynic effect in Sprague-Dawley rat tibial nerve transection-induced mechanical allodynia model assessed as 50% shift in paw withdrawal threshold in ipsilateral paw at 40 mg/kg, single dose after 1.5 hrs (reference value: 1.7 +/- 0.3 g); format: functional
Outline: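 Tibial nerve transection neuropathic pain model in rat; single dose of 40 mg/kg; 50% paw withdrawal threshold of ipsilateral hindpaw measured 1.5 h post-dose against pre-dose baseline; pregabalin 10 mg/kg as comparator; mean ± SEM, P < 0.05 significance.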

[15] = Tmax in dog at 0.25 mg/kg, po; format: ADME, organism-based, Canis lupus familiaris; conditions: in vivo
[16] = molecular target: T3, Sodium channel protein type 2 subunit alpha; test: Inhibition of human Nav1.2 expressed in SHSY5Y cells assessed as reduction in blue fluorescent signal by VSP-FRET assay; format: cell-based, SH-SY5Y
[17] = molecular target: T2, Sodium channel protein type 9 subunit alpha; test: Inhibition of human Nav1.7 expressed in HEK293 cells by IonWorks Quattro assay
[18] = Plasma clearance in rat at 5 mg/kg, po; format: ADME, organism-based
[19] = Inhibition of Voltage gated sodium channel-mediated TTX-R current in human DRG neurons by manual patch clamp electrophysiology; conditions: DRG neuron
[20] = system: Rattus norvegicus; test: Antallodynic effect in Sprague-Dawley rat spinal nerve injury-induced neuropathic pain model at 10 or 30 mg/kg; format: functional, organism-based
[21] = molecular target: Sodium channel protein type 1 subunit alpha (Homo sapiens, UniProt P35498); test: Inhibition of human Nav1.1 expressed in HEK293 cells by IonWorks Quattro selectivity assay; format: cell-based
[22] = Intrinsic clearance in human liver microsomes; format: ADME; conditions: read-out: CLH
[23] = Plasma clearance in rat at 2 mg/kg, iv; format: ADME, organism-based
[24] = Oral bioavailability in rat at 5 mg/kg; format: ADME, organism-based; conditions: in vivo
[25] = Tmax in rat at 5 mg/kg, po; format: ADME, organism-based; conditions: in vivo
[26] = Intrinsic clearance in rat liver microsomes; format: ADME; conditions: read-out: CLH
[27] = Half life in rat at 5 mg/kg, po; format: ADME, organism-based; conditions: in vivo
[28] = Half life in rat at 2 mg/kg, iv; format: ADME, organism-based; conditions: in vivo
[29] = molecular target: T3, Sodium channel protein type 2 subunit alpha; test: Inhibition of human Nav1.2 expressed in HEK293 cells by IonWorks Quattro selectivity assay; format: cell-based
[30] = Volume of distribution in rat at 2 mg/kg, iv; format: ADME, organism-based; conditions: in vivo
[31] = molecular target: Sodium channel protein type 5 subunit alpha (Homo sapiens, UniProt Q14524); test: Inhibition of human Nav1.5 expressed in HEK293 cells by IonWorks Quattro selectivity assay; format: cell-based

T1 sequence (Q9Y5Y9 whole entry): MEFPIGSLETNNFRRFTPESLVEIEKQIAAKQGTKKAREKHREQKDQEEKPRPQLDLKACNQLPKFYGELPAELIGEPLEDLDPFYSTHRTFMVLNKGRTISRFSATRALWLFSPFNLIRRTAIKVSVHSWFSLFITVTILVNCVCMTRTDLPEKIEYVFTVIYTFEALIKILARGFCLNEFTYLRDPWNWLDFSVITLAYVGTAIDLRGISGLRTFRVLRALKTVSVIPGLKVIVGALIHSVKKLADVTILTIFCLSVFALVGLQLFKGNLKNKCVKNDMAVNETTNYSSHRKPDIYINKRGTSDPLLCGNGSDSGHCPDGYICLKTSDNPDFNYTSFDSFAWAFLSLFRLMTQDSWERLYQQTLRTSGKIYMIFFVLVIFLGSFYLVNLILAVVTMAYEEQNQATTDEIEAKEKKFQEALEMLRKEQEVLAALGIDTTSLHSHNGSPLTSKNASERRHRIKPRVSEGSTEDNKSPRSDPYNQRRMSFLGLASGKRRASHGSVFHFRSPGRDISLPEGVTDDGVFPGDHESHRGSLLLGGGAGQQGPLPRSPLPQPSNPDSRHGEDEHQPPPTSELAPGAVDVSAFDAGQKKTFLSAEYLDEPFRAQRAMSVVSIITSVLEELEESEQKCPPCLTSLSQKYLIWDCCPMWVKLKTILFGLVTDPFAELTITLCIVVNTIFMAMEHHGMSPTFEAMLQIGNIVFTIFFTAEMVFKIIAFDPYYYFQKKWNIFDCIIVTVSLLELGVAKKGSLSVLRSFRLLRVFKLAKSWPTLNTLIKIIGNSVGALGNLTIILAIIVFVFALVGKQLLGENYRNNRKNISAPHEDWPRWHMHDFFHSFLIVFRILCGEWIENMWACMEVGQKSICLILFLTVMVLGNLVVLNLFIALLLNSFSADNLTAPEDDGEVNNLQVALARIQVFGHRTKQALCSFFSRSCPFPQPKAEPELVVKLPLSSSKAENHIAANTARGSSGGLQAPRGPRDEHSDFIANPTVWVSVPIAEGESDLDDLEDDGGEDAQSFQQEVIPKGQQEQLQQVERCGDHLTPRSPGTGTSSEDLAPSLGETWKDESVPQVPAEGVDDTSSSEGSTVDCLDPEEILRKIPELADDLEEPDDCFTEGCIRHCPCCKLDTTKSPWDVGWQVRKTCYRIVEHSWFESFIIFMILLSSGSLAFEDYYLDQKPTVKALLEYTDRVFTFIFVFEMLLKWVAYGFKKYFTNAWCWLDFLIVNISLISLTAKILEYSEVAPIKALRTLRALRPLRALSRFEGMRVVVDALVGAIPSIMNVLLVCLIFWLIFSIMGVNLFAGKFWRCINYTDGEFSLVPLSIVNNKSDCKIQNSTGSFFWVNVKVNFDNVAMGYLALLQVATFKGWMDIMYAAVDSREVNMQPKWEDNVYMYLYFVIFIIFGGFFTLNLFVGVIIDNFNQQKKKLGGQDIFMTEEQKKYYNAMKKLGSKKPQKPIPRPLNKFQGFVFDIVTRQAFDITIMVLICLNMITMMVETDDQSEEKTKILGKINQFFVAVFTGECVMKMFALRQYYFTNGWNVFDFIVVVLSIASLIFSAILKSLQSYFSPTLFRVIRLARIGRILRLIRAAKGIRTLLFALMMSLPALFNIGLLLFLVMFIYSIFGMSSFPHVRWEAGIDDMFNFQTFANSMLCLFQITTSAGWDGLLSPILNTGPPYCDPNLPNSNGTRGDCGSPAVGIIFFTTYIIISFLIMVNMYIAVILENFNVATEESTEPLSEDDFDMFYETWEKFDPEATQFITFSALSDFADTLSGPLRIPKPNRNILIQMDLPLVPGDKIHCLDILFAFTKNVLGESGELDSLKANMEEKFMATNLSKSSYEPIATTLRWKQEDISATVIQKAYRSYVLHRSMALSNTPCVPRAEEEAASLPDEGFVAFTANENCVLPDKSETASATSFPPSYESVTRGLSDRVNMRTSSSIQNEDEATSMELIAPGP

CNC(=O)c1ccc(-c2cc(Cl)ccc2Cl)c(N)n1
IC50 [1]: 12 µM

COc1ccc(Cl)cc1-c1ccc(NC(=O)c2ccnn2C)nc1N
IC50 [1]: 7.4 µM

CC(C)C[C@H](CN)CC(=O)O [PREGABALIN]
Activity [2]: 5.8 g

Cc1nocc1C(=O)Nc1ccc(-c2ccccc2OC(F)(F)F)c(N)n1
IC50 [3]: 10 µM
IC50 [1]: 0.53 µM
IC50 [4]: 0.26 µM
IC50 [5]: 10 µM
CL/F [6]: 10 mL/min/kg
Vd [7]: 5.3 L/kg
IC50 [8]: > 30 µM
IC50 [9]: 10 µM
clearance [10]: 6.2 mL/min/kg
half-life [11]: 9.7 h
bioavailability [12]: 63%
IC50 [13]: 0.33 µM
Activity [14]: Active
Tmax [15]: 3.5 h

Cn1nccc1C(=O)Nc1ccc(-c2ccc(F)cc2Cl)c(N)n1
IC50 [1]: > 31 µM

Nc1nnc(-c2cccc(Cl)c2Cl)c(N)n1 [LAMOTRIGINE]
IC50 [1]: 98 µM
IC50 [16]: 17 µM

Cn1nccc1C(=O)Nc1ccc(-c2ccccc2OC(F)(F)F)c(N)n1
IC50 [1]: 2.4 µM

CNC(=O)c1ccc(-c2ccc(Cl)cc2)c(N)n1
IC50 [1]: > 32 µM

Cn1nccc1C(=O)Nc1ccc(-c2cc(Cl)ccc2Cl)c(N)n1
IC50 [1]: 0.92 µM

CNC(=O)c1ccc(-c2cc(Cl)cc(Cl)c2)c(N)n1
IC50 [1]: > 32 µM

CNC(=O)c1ccc(-c2cc(Cl)cc(Cl)c2Cl)c(N)n1
IC50 [1]: 2.6 µM
IC50 [4]: 0.19 µM
IC50 [16]: 14 µM
IC50 [17]: 19 µM
CL/F [18]: 13.3 mL/min/kg
IC50 [19]: 0.31 µM
Activity [20]: Active
IC50 [21]: 13 µM
IC50 [8]: 30 µM
microsomal CLint [22]: 7.1 µL/min/mg
clearance [23]: 11.7 mL/min/kg
bioavailability [24]: 91%
Tmax [25]: 1 h
microsomal CLint [26]: < 9 µL/min/mg
half-life [27]: 4.6 h
half-life [28]: 4 h
IC50 [29]: 12.8 µM
Vd [30]: 3 L/kg
IC50 [31]: 9 µM
IC50 [13]: 0.44 µM
